OX1R antag-1 – antagonists of human orexin 1 receptor; O43613; CHO/OX1R cells, Fluo-8 calcium fluorescence, orexin A; inhibition, % at 5 µM; 0.43% of 330,000 active;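 active = inhibition above its plate's threshold, mean inhibition of all tested compounds on the plate plus 3 SD, cut at about 37% in these data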;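 note: 0% = orexin A challenge wells and 100% = SB-334867-A antagonist wells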
Target sequence (O43613 whole entry, looked up): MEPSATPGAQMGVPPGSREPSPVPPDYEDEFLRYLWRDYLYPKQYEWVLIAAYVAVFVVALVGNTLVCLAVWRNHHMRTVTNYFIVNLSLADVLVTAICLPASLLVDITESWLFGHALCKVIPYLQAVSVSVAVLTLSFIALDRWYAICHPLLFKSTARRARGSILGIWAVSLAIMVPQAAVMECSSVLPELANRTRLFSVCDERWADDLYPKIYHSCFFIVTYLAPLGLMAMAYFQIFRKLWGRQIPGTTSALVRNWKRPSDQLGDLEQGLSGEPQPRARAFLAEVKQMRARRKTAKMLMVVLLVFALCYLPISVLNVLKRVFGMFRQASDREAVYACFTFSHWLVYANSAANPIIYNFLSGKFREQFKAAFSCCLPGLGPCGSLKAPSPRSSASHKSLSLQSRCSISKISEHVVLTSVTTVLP
OX1R antag-2 – antagonists of human orexin 1 receptor (OX1R); O43613; OX1R-expressing cells, FRET antagonist read-out; inhibition, % at 6.6 µM; 1.8% of 330,000 active; in the data active = inhibition mostly above about 38%, no sharp cut-off; inactive = mostly below about 40%;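 note: 0% = agonist challenge alone and 100% = reference antagonist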
CHO parental Ca – signal in parental CHO cells, OX1R antagonist counter-screen; AID 463079; parental CHO-K1, ATP-induced calcium, Fluo-8 fluorescence; inhibition, % at 5.6 µM; 0.63% of 330,000 active;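 active = inhibition above that plate's mean sample inhibition plus 3 SD, cut at about 26% in these data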;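 note: 0% = ATP-challenged DMSO wells and 100% = DMSO wells without ATP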
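Test system: untransfected parental CHO cell line; also added: ATP stimulus; dosing: 5.6 µM, single dose; signal: calcium-sensitive Fluo-8 fluorescence; measure: percent inhibition of ATP-evoked calcium rise, normalized to controls; benchmarks: low control ATP plus DMSO, high control DMSO only; replication: one well per compound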
GPR7 antag – blocks human GPR7 receptor signaling; P48145; 1.1% of 290,000 active; GPR7-expressing cells, fluorescence antagonist assay; inhibition, % at 4.4 µM; in the data active = inhibition above about 16%, passing the limit was not always enough;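 note: cells stimulated with the agonist NPW; 0% = agonist with vehicle and 100% = vehicle without agonist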
PGE2 EP2 inh – EP2 receptor (human) inhibition. inhibition, % at 25 µM. AID 1422. 0.52% of 260,000 active. P43116. C6 glioma cells expressing human EP2, cAMP TR-FRET; cells stimulated with saturating PGE2;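 active = percent inhibition above 40 after rounding to a whole number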;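 note: rat C6 glioma host cells with rolipram phosphodiesterase inhibitor present; the protocol text gives 20 µM as final concentration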
EP2 modulator – modulators of human EP2 prostaglandin E2 receptor; P43116; EP2-expressing cells, cAMP HTRF FRET, PGE2 co-stimulation; induction, % at 25 µM; 0.83% of 260,000 active; AID 940;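 active = compounds whose cAMP rise, as percent of the full-agonist control response, exceeds 60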;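 note: rat C6 glioma line stably carrying human EP2 under a CMV promoter; the protocol text gives 20 µM as final concentration; 100% = response of wells given 1 µM PGE2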
* = called active by the depositor; nt = not tested or not shown; ! = a repeat was not active. Shown are actives, neighbours in structure and some others; about 3.7% of the full set was active somewhere.

SMILES | OX1R antag-1 | OX1R antag-2 | CHO parental Ca | GPR7 antag | PGE2 EP2 inh | EP2 modulator
COc1ccc(Nc2nc(N)nc(CN3CCN(c4ccccn4)CC3)n2)cc1 | -39 | -2 | -33 | 3 | 12 | 1
Cc1ccccc1NC(=O)C1CCCN(S(=O)(=O)c2ccc(-n3cnnn3)cc2)C1 (centres undefined) | -13 | 32 | -2 | 4 | nt | nt
CCN1/C(=C/c2ccc3ccccc3[n+]2C)Sc2cc(C)ccc21 | nt | nt | nt | nt | 52* | -56
Cc1ccc(C(=O)Nc2cccc(NC(=O)c3cccs3)c2)c(C)c1 | 10 | 64* | -15 | -8 | nt | nt
CCN(CC)c1ccc(/C=N/NC(=O)c2cc(C)nc3ccccc23)cc1 | -11 | 13 | -11 | 0 | 7 | -18
O=C1Nc2ccc(Br)cc2C12NNc1ccccc1O2 (centres undefined) | 60* | 34 | 78* | 19 | 5 | -61
O=C(NC(=S)NCCN1CCOCC1)c1ccccc1Cl | -7 | 17 | -19 | 0 | 7 | 64*
CCOc1ccc(C(=O)C[n+]2cccc3cc(C)ccc32)cc1 | 1 | 47* | -9 | 2 | nt | nt
COc1ccc(NC(=O)/C(C#N)=C\c2ccc(N3CCOCC3)o2)cc1 | 54* | 59* | 47* | 10 | 13 | -41
CCCC(=O)Nc1ncnc2c1ncn2[C@@H]1O[C@@H]2COP(=O)(O)O[C@H]2[C@H]1OC(=O)CCC | -1 | 10 | -4 | 5 | 2 | 109*
Cc1ccc(S(=O)(=O)C2CS(=O)(=O)CC2O)cc1 (centres undefined) | 5 | 15 | 4 | -6 | 9 | 6
CCN(C(=O)C(C)Cl)c1ccccc1 (centres undefined) | -23 | 20 | 3 | -4 | 6 | -6
Nc1ccc(Sc2cc(Cl)nc(N)n2)cc1 | -6 | 14 | 11 | -15 | 12 | -49
O=C(O)c1cccc(N2C(=O)c3cc([N+](=O)[O-])cc4cc([N+](=O)[O-])cc(c34)C2=O)c1 | 1 | 96* | -4 | -5 | nt | nt
CCOc1cc(/C=C2\C(=O)NC(=O)N(c3cccc(Br)c3)C2=O)ccc1O | nt | nt | nt | nt | 98* | -131
O=C(Nc1ccc(SC(F)F)cc1)c1ccc2nccnc2c1 | 86* | 52* | 52* | -2 | 7 | -17
CCOC(=O)N/N=C\c1ccc([N+](=O)[O-])s1 | -4 | 52* | -4 | -3 | 11 | -5
N=c1c(C(=O)NCCN2CCOCC2)cc2c(=O)n3ccccc3nc2n1CCCN1CCOCC1 | -4 | 69* | 6 | 9 | nt | nt
C/C=C(/C)C(=O)OC1c2c(ccc3ccc(=O)oc23)OC(C)(C)C1OC(=O)/C(C)=C\C (centres undefined) | 22 | 44* | 75* | -21 | 17 | 49
CCOc1ccc(-c2nnc3sc(COc4ccccc4)nn23)cc1 | -29 | 9 | -11 | -3 | 4 | -44
CC1=CC2=NC(=O)/C(=C\c3cc(C)n(-c4cccc(Cl)c4)c3C)C(=N)N2O1 | -7 | 11 | -10 | -12 | 4 | 34
CC1CCCCN1C(=O)COc1ccc(S(=O)(=O)N2CCCC2)cc1[N+](=O)[O-] (centres undefined) | -20 | 17 | 0 | nt | nt | nt
Cc1ccsc1CNCC(C)O (centres undefined) | nt | nt | nt | nt | 10 | -4
COc1ccc(CN(C(=O)c2ccco2)c2ccc(C)cc2)cc1OC | -21 | 10 | -18 | -7 | 8 | 35
CC(C)C[C@H](NC(=O)c1nc[nH]c1C(=O)NC1CCN(C(=O)OC(C)(C)C)CC1)C(=O)OC(C)(C)C | -37 | 8 | -41 | -34 | 9 | 16
SMILES | OX1R antag-1 | OX1R antag-2 | CHO parental Ca | GPR7 antag | PGE2 EP2 inh | EP2 modulator
Nc1nc(N)c(N=O)c(OCC2CCCCC2)n1 | -22 | 40* | -21 | -24 | nt | nt
Cc1ccccc1C(=O)N1CCN(c2ccc(NC(=O)c3cccnc3)cc2)CC1 | -19 | 6 | -10 | -12 | 14 | -28
CCCN1C(=O)/C(=C\C=C2/C=CN(CC)c3ccccc32)SC1=S | 1 | 26 | -5 | 21* | 11 | -20
COc1ccccc1Nc1nc(-c2cccnc2)cs1 | -27 | 38* | -19 | 20 | nt | nt
O=S(=O)(Nc1ccccc1OC(F)F)c1ccc(S(=O)(=O)N2CCCC2)cc1 | 8 | 31* | -11 | nt | nt | nt
Cc1ccc(NS(=O)(=O)c2cccc(C(=O)NCCCN3CCCC3=O)c2)cc1 | -29 | 22 | -24 | nt | nt | nt
Cc1ccc(S(=O)(=O)N(CC(=O)Nc2ccccc2-c2ccccc2)c2ccc(C)cc2C)cc1 | -24 | 11 | -25 | -26 | 2 | 17
CCn1cc(Cl)c(C(=O)N2N=C(c3ccc4ccccc4c3)CC2c2ccccc2O)n1 (centres undefined) | 12 | 4 | 60* | -10 | 13 | 48
O=C1c2ccc(O)c(O)c2C(=O)c2c(O)ccc(O)c21 | nt | nt | nt | nt | 13 | 19
CC(=O)c1c(COC(=O)c2ccco2)nc2ccccc2[n+]1[O-] | -24 | 40 | -17 | nt | 22 | nt
Nc1ccc2c(c1)C(=O)c1ccccc1-2 | -4 | 16 | -5 | nt | nt | nt
CCCc1cc(=O)[nH]c(SCCOc2ccc(Cl)cc2)n1 | -4 | -2 | 0 | 2 | 7 | 64*
Cc1cc(OC(F)F)ccc1NC(=O)Nc1ccc([N+](=O)[O-])cc1 | 32 | 24 | 57* | 41* | 10 | -4
CC(C)(C)NC(=O)COC(=O)c1ccc(O)cc1 | -1 | 16 | -5 | 16* | 12 | 7
N#Cc1ccc(NC(=O)COC(=O)CCc2ccc(S(=O)(=O)N3CCCCC3)cc2)cc1 | -15 | 2 | 7 | 0 | 1 | 9
Cc1cc(Br)ccc1NC(=O)CN1C(=O)C2C3CC(c4ccccc4)C(C3)C2C1=O (centres undefined) | 40 | 10 | 31* | 21 | nt | -9
COc1ccc(-n2c(SCC3CNC(=O)O3)nnc2-c2ccc(Cl)cc2)cc1 (centres undefined) | -15 | 4 | -1 | -2 | 7 | 5
COc1ccc(-c2cc(=O)c3ccccc3o2)cc1 | -17 | 67* | -19 | nt | 16 | 10
CN(C(=O)CN1C(=O)S/C(=C\c2ccc(F)cc2)C1=O)C1CCS(=O)(=O)C1 (centres undefined) | -9 | 28 | -5 | 6 | nt | nt
C/C(=N\OC(=O)c1cccc(C)c1)c1sc(-c2ccccc2)nc1C | -24 | 4 | -16 | -14 | 5 | 0
O=C1OC(NCc2cccnc2)(c2ccc(Cl)cc2)c2ccccc21 (centres undefined) | -32 | 19 | -10 | -3 | 9 | 13
O=C(CSCC(=O)N1CCOCC1)Nc1nc(-c2ccc3c(c2)OCO3)cs1 | -25 | -1 | -2 | -6 | 12 | 8
Cc1ncoc1C(=O)Nc1ncc([N+](=O)[O-])s1 | -4 | 23 | -4 | -14 | 6 | 11
CN(C)C/C=C(/c1ccc(Br)cc1)c1cccnc1 | -17 | 19 | -5 | nt | 43*! | 1
O=C(c1ccc2c(=O)n(-c3ccccc3)c(=S)[nH]c2c1)N1CCCCC1 | 6 | 20 | 32 | -7 | 2 | -25
COc1ccc(CN(Cc2cccn2C)S(=O)(=O)c2ccccc2)cc1 | -31 | 7 | -6 | -5 | 14 | 69*
COC(=O)c1ccc2c(c1O)C(=O)c1ccccc1C2=O | -18 | 59 | -22 | -1 | 13 | -12
